Data from ChEMBL document CHEMBL2412964, “Discovery of novel tetrahydro-pyrazolo [4,3-c] pyridines for the treatment of neuropathic pain: synthesis and neuropharmacology” (Eur J Med Chem, 2013).
The source made the active and inactive calls.

Assays:
Rattus norvegicus [1] = assay: Antinociceptive activity in Wistar rat partial sciatic nerve ligation model assessed as reversal of cold allodynia at 100 mg/kg, ip after 120 mins (reference value: 1.5 +/- 0.5%); assay type: functional; settings: route intraperitoneal
Rattus norvegicus [2] = assay: Antinociceptive activity in ip dosed Wistar rat chronic constriction injury model assessed as reversal of cold allodynia after 60 mins; assay type: functional; settings: 1 h
Procedure, shortened: (§1)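 Wistar rats (200–250 g) with nerve injury, compounds i.p. in 30% v/v PEG 400; dose–response curves in each sensory test (spontaneous pain and cold allodynia as paw withdrawal duration; tactile allodynia and hyperalgesia as withdrawal threshold). ED50 linearly interpolated between doses just above and below 50% response; time of peak effect recorded.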

Rattus norvegicus [3] = assay: Antinociceptive activity in Wistar rat partial sciatic nerve ligation model assessed as reversal of tactile allodynia at 100 mg/kg, ip after 30 mins (reference value: 7.7 +/- 0.7%); assay type: functional; settings: route intraperitoneal
Rattus norvegicus [4] = assay: Antinociceptive activity in Wistar rat chronic constriction injury model assessed as reversal of mechanical allodynia at 100 mg/kg, ip after 60 mins (reference value: 4.9 +/- 1.0%); assay type: functional; settings: route intraperitoneal
Cannabinoid receptor 1 = Cannabinoid receptor 1 (Rattus norvegicus, UniProt P20272); assay: Displacement of [3H]CP55940 from CB1 receptor in rat brain homogenate after 90 mins; assay type: tissue-based
Procedure, shortened: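 Rat brain (CB1) or spleen (CB2) membranes, homogenized in tris/NaCl/MgCl2 pH 7.4, competed against 0.5 nM [3H]CP55940 in 50 mM Tris-HCl, 2 mM EDTA, 5 mM MgCl2, 0.2 mg/mL BSA, pH 7.4; 90 min incubation. Nonspecific binding with 1 µM WIN (CB1) or 1 µM SR144528 (CB2); triplicates averaged.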

Rattus norvegicus [5] = assay: Antinociceptive activity in Wistar rat chronic constriction injury model assessed as reversal of cold allodynia at 100 mg/kg, ip after 30 mins (reference value: 0.6 +/- 2.7%); assay type: functional; settings: route intraperitoneal
Rattus norvegicus [6] = assay: Antinociceptive activity in ip dosed Wistar rat chronic constriction injury model assessed as reversal of spontaneous pain response after 60 mins; assay type: functional; settings: 1 h; procedure, shortened: as §1
Rattus norvegicus [7] = assay: Antinociceptive activity in ip dosed Wistar rat chronic constriction injury model assessed as reversal of tactile allodynia after 30 mins; assay type: functional; settings: 0.5 h; procedure, shortened: as §1
Rattus norvegicus [8] = assay: Antinociceptive activity in ip dosed Wistar rat partial sciatic nerve ligation model assessed as reversal of cold allodynia after 60 mins; assay type: functional; settings: 1 h; procedure, shortened: as §1
Mus musculus [9] = assay: Anticonvulsant activity in ip dosed Swiss albino mouse assessed as protection against picrotoxin-induced seizure administered 30 mins prior to picrotoxin-challenge measured after 4 hrs; assay type: functional; settings: read-out: MED
Procedure, shortened: (§2)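 Mice, either sex, 20-25 g, given compound i.p. at 30, 100 and 300 mg/kg. Thirty minutes later, picrotoxin 3.15 mg/kg was injected s.c. in 0.01 mL/g body weight. Animals were isolated and watched for 45 min for a threshold convulsion, and protection was scored as its absence. Examined at 0.5 and 4 h. Value reported is the minimum dose active in half or more of the mice (n = 3).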

Mus musculus [10] = assay: Antinociceptive activity in Swiss albino mouse assessed as inhibition of formalin-induced flinching at 100 mg/kg administered 30 mins prior to test measured up to 5 mins relative to control; assay type: functional
Rattus norvegicus [11] = assay: Antinociceptive activity in Wistar rat partial sciatic nerve ligation model assessed as reversal of spontaneous pain response at 100 mg/kg, ip after 120 mins (reference value: 1.2 +/- 0.1%); assay type: functional; settings: route intraperitoneal
Rattus norvegicus [12] = assay: Antinociceptive activity in Wistar rat partial sciatic nerve ligation model assessed as reversal of mechanical allodynia at 100 mg/kg, ip after 30 mins (reference value: 2.9 +/- 0.3%); assay type: functional; settings: route intraperitoneal
Rattus norvegicus [13] = assay: Antinociceptive activity in Wistar rat chronic constriction injury model assessed as reversal of spontaneous pain response at 100 mg/kg, ip after 120 mins (reference value: 4.5 +/- 0.2%); assay type: functional; settings: route intraperitoneal
Rattus norvegicus [14] = assay: Antinociceptive activity in Wistar rat chronic constriction injury model assessed as reversal of spontaneous pain response at 100 mg/kg, ip after 60 mins (reference value: 4.6 +/- 0.6%); assay type: functional; settings: route intraperitoneal
Rattus norvegicus [15] = assay: Antinociceptive activity in ip dosed Wistar rat partial sciatic nerve ligation model assessed as reversal of tactile allodynia after 30 mins; assay type: functional; settings: 0.5 h; procedure, shortened: as §1
Rattus norvegicus [16] = assay: Antinociceptive activity in Wistar rat partial sciatic nerve ligation model assessed as reversal of mechanical allodynia at 100 mg/kg, ip after 120 mins (reference value: 2.9 +/- 0.3%); assay type: functional; settings: route intraperitoneal
Rattus norvegicus [17] = assay: Antinociceptive activity in ip dosed Wistar rat chronic constriction injury model assessed as reversal of mechanical allodynia after 60 mins; assay type: functional; settings: 1 h; procedure, shortened: as §1
Rattus norvegicus [18] = assay: Antinociceptive activity in Wistar rat partial sciatic nerve ligation model assessed as reversal of mechanical allodynia at 100 mg/kg, ip after 60 mins (reference value: 2.8 +/- 0.3%); assay type: functional; settings: route intraperitoneal
[19] = system: Radical scavenging activity; assay: Antioxidant activity assessed as DPPH radical scavenging activity after 20 mins […]; assay type: functional
Procedure, shortened: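 Compounds mixed with methanolic DPPH (final 300 µM) in microplate; after 20 min absorbance at 517 nm read; methanolic DPPH as control. % scavenging = (A DPPH − A DPPH+compound)/A DPPH × 100; dose–response curve used for IC50.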

Rattus norvegicus [20] = organism: Rattus norvegicus; assay: Neuroprotective activity in Wistar rat chronic constriction injury model assessed as inhibition of nitric oxide production in brain after 2 hrs by Griess method relative to control; assay type: functional
Procedure, shortened: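 Wistar rats of either sex (200-250 g) with chronic constriction of the left sciatic nerve. On day 9 post-injury, compound given i.p. in 30% v/v PEG 400; tissue taken 2 h after dosing. Nitrate reduced to nitrite, nitrite measured colorimetrically with Griess reagent against a standard curve. Results expressed as percentage of vehicle-treated control; n = 4.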

Mus musculus [21] = assay: Neurotoxicity in Swiss albino mouse assessed as minimal motor impairment at 300 mg/kg after 4 hrs by rotarod test; assay type: toxicity, organism-based; design: dose 300 mg/kg; settings: in vivo
Procedure, shortened: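 Swiss albino mice of either sex, 20-25 g, dosed at 30, 100 and 300 mg/kg, three per group. Minimal motor impairment scored by rotarod at 0.5 and 4.0 h after dosing. Reported value is the lowest dose giving impairment in half or more of the mice.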

Rattus norvegicus [22] = assay: Antinociceptive activity in Wistar rat partial sciatic nerve ligation model assessed as reversal of spontaneous pain response at 100 mg/kg, ip after 60 mins (reference value: 2.9 +/- 0.3%); assay type: functional; settings: route intraperitoneal
Rattus norvegicus [23] = assay: Antinociceptive activity in Wistar rat chronic constriction injury model assessed as reversal of tactile allodynia at 100 mg/kg, ip after 120 mins (reference value: 4.1 +/- 2.1%); assay type: functional; settings: route intraperitoneal
Rattus norvegicus [24] = assay: Antinociceptive activity in Wistar rat chronic constriction injury model assessed as reversal of cold allodynia at 100 mg/kg, ip after 60 mins (reference value: 6.3 +/- 1.9%); assay type: functional; settings: route intraperitoneal
Rattus norvegicus [25] = assay: Antinociceptive activity in ip dosed Wistar rat partial sciatic nerve ligation model assessed as reversal of tactile allodynia after 60 mins; assay type: functional; settings: 1 h; procedure, shortened: as §1
Rattus norvegicus [26] = assay: Antinociceptive activity in ip dosed Wistar rat chronic constriction injury model assessed as reversal of cold allodynia after 30 mins; assay type: functional; settings: 0.5 h; procedure, shortened: as §1
Rattus norvegicus [27] = assay: Antinociceptive activity in ip dosed Wistar rat chronic constriction injury model assessed as reversal of tactile allodynia after 60 mins; assay type: functional; settings: 1 h; procedure, shortened: as §1
Mus musculus [28] = assay: Anticonvulsant activity in Swiss albino mouse assessed as protection against picrotoxin-induced seizure at 300 mg/kg, ip administered 30 mins prior to picrotoxin-challenge measured after 4 hrs; assay type: functional, organism-based; design: dose 300 mg/kg; procedure, shortened: as §2

Chain of Cannabinoid receptor 1 (P20272 whole entry): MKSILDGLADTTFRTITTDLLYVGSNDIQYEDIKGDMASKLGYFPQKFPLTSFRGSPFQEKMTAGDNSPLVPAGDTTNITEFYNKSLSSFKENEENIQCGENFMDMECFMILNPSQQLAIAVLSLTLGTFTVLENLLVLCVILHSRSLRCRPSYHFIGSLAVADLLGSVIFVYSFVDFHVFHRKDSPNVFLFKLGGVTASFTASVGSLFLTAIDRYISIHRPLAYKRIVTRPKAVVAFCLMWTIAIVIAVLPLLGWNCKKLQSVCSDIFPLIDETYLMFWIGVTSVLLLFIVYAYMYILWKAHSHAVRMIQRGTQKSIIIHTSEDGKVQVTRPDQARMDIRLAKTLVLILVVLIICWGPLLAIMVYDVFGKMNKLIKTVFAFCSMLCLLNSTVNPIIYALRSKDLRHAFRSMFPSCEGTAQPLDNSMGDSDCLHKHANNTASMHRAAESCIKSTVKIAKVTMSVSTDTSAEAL

Row | SMILES | Activity (Rattus norvegicus [1]) [%] | ED50 (Rattus norvegicus [2]) [mg/kg] | Activity (Rattus norvegicus [3]) [%] | Activity (Rattus norvegicus [4]) [%] | IC50 (Cannabinoid receptor 1) [µM] | Activity (Rattus norvegicus [5]) [%] | ED50 (Rattus norvegicus [6]) [mg/kg] | inhibition in vivo at 100 mg/kg (Mus musculus [10]) [%] | Activity (Rattus norvegicus [11]) [%] | Activity (Rattus norvegicus [12]) [%] | Activity (Rattus norvegicus [13]) [%] | Activity (Rattus norvegicus [14]) [%] | Activity (Rattus norvegicus [16]) [%] | Activity (Rattus norvegicus [18]) [%] | IC50 [19] [µM] | inhibition (INH) (Rattus norvegicus [20]) [%] | Activity (Mus musculus [21]) | Activity (Rattus norvegicus [22]) [%] | Activity (Rattus norvegicus [23]) [%] | Activity (Rattus norvegicus [24]) [%] | other results
1 | CCN1CCc2c(c(C(C)(C)C)nn2C(=O)Nc2c(C)cccc2C)C1 | 10.4 | 37.4 | 89.4 | 84.4 | > 1 | 61.4 | 10.4 | 15.7 | 57.8 | 95.5 | 88.5 | 90.7 | 50 | 57.7 | 102 | 15.3 | Non-toxic | 78.3 | 69.7 | 61.2 | ED50 (Rattus norvegicus [7]): 21.7 mg/kg; ED50 (Rattus norvegicus [8]): 65.8 mg/kg; minimal effective dose (Mus musculus [9]): 100 mg/kg; ED50 (Rattus norvegicus [15]): 24.9 mg/kg; ED50 (Rattus norvegicus [17]): 38.3 mg/kg
2 | CCN1CCc2c(c(C(C)(C)C)nn2C(=O)Nc2ccc(Br)cc2)C1 | 48.2 | – | 61.6 | 66 | 0.0496 | 73 | – | 0 | 43.1 | 59.8 | 83.2 | 85.9 | 41.1 | 53.6 | 81 | 16.4 | Non-toxic | 55.7 | 50.5 | 65 | ED50 (Rattus norvegicus [25]): 37.5 mg/kg; ED50 (Rattus norvegicus [7]): 23.8 mg/kg; minimal effective dose (Mus musculus [9]): 100 mg/kg; ED50 (Rattus norvegicus [26]): 41.4 mg/kg
3 | CCN1CCc2c(c(C(C)(C)C)nn2C(=O)Nc2ccc(C)cc2C)C1 | 38.2 | 29.8 | 61.6 | 80 | > 1 | 53.9 | 15.5 | 15.7 | 64.2 | 62.3 | 89.5 | 90.9 | 46.3 | 56.3 | 134 | 12.5 | Non-toxic | 67.3 | 58 | 50.4 | ED50 (Rattus norvegicus [8]): 44.4 mg/kg; ED50 (Rattus norvegicus [27]): 23.4 mg/kg; ED50 (Rattus norvegicus [17]): 25.7 mg/kg; Activity (Mus musculus [28]): inactive
